Laboratory results taken from ChEMBL document CHEMBL5236609, “Optimization of 1,2,4-Triazole-3-thiones toward Broad-Spectrum Metallo-β-lactamase Inhibitors Showing Potent Synergistic Activity on VIM- and NDM-1-Producing Clinical Isolates” (J Med Chem, 2022).
Activity calls are given as the source filed them. No cut-off for these calls is given here.

Assays:
[1] = system: Pseudomonas aeruginosa; experiment: Antimicrobial activity against blaVIM-2-producing multidrug-resistant Pseudomonas aeruginosa VA-182/00 clinical isolate assessed as meropenem MIC at 32 ug/ml by broth microdilution method (reference value: 128 ug/ml); assay type: functional; settings: dose 32 µg/ml
Summary of the method: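 Inoculum was 5×10^4 CFU/well. Each inhibitor was present at a fixed 32 μg/mL, and MICs were also taken without inhibitor.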

[2] = n-Octanol/PBS partition coefficient, logD of the compound at pH 7.4 after 2 hrs by LC-MS/MS analysis; assay type: physicochemical
Summary of the method: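 LogD from partitioning between 10 mM PBS pH 7.4 and n-octanol (1:1).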

[3] = Metabolic stability in CD-1 mouse microsomes assessed as compound remaining after 40 mins LC-MS/MS analysis; assay type: ADME, Microsome; settings: read-out: Activity
Summary of the method: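 Mouse liver microsomes, mixed gender, at 37 °C for 40 min; propranolol control. Reports t1/2, intrinsic clearance and % intact compound remaining at 40 min.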

[4] = target: T1, Aminopeptidase N (Sus scrofa) (UniProt P15145); experiment: Inhibition of porcine APN using fluorogenic substrate H-Leu-AMC measured for 1 h rat 100 uM relative to control
T1 sequence (whole entry): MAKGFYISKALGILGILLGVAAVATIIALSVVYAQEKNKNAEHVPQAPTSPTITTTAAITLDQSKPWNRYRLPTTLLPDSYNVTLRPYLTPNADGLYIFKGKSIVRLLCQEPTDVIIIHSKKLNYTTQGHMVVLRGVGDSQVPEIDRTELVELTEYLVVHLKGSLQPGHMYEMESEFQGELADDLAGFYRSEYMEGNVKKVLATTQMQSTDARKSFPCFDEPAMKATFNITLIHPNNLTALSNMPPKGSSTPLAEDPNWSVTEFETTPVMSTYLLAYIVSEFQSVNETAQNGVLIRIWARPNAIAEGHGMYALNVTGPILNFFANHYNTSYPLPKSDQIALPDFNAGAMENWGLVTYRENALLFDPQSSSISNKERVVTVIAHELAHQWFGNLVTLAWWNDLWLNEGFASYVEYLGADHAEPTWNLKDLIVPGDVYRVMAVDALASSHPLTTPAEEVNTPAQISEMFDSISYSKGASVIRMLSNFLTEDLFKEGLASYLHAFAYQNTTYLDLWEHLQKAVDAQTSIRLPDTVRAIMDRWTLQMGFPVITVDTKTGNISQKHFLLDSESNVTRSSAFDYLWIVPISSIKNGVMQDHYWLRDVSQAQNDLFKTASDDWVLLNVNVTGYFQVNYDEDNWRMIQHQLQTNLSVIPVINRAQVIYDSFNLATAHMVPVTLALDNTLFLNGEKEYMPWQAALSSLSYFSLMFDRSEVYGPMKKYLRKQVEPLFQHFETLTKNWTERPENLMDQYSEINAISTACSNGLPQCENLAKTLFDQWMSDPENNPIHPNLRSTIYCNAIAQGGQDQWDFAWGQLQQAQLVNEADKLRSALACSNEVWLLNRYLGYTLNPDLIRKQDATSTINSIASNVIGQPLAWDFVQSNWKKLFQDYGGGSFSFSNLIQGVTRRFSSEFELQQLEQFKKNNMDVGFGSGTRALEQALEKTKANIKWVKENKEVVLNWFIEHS

[5] = system: Bacteria; experiment: Inhibition of bacterial IMP-1 (unknown origin) expressed in Escherichia coli EXPRESS BL21(DE3) assessed as inhibition constant by measuring rate of substrate hydrolysis at 100 uM by UV-visible spectrophotometry relative to control
Summary of the method: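 Reporter-substrate assay with purified MBL (1–70 nM final) in 50 mM HEPES pH 7.5 at 30 °C. […] Inhibitor 0.5–1000 μM final. Ki derived from the v0/vi vs [I] slope assuming competitive inhibition, or from a Dixon plot. Ki given when inhibition >70%, otherwise % inhibition at 100 μM. Triplicate.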

[6] = system: Bacteria; experiment: Inhibition of bacterial NDM-1 (unknown origin) assessed as Zn(II) content in protein at 48 uM at 48 uM by overnight equilibrium dialysis
Summary of the method: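 VIM-2 or NDM-1 (3 μM final) in 50 mM HEPES pH 7.5 mixed with compound at 0–48 μM. Incubated 1 h on ice, then dialysed overnight at 4 °C against 50 mM HEPES pH 7.5. Zn(II) content measured by atomic absorption at 213.86 nm against a zinc standard curve. Each point averages three samples.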

[7] = system: Bacteria; experiment: Inhibition of bacterial VIM-2 (unknown origin) assessed as decrease in Zn(II) content in protein at 50 uM by native MS analysis
Summary of the method: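 Purified VIM-2 or NDM-1 was given 2 mM TCEP and 2 equiv ZnCl2, incubated 1 h, and dialysed overnight into 100 mM ammonium acetate pH 7.5. Enzyme at 10 μM was then incubated 5 min with 50 μM compound. Positive-mode nanoESI on an Orbitrap, scanning m/z 1000–4000. Species assigned from deconvoluted masses.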

[8] = Binding affinity to Zn(II) assessed as dissociation constant by isothermal calorimetric assay
[9] = Binding affinity to Zn(II) assessed as change in enthalpy by isothermal calorimetric assay
[10] = Chelation of Zn(II) in bacterial VIM-2 (unknown origin) by isothermal calorimetric assay
Summary of the method: (§1)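 ITC at 25 °C. VIM-2 at 19 μM in 10 mM HEPES-NaOH, 0.15 M NaCl, pH 7.5 with DMSO matched to 1%, titrated with compound at 200 μM: one 0.5 μL injection, then 19 × 2 μL at 150 s intervals. Buffer dilution heats subtracted. Nonlinear fit gives n, Ka and ΔH°; values regarded as apparent.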

[11] = Chelation of Zn(II) in bacterial NDM-1 (unknown origin) by isothermal calorimetric assay
[12] = system: Bacteria; experiment: Binding affinity to bacterial VIM-2 (unknown origin) assessed as association constant by isothermal calorimetric assay; summary of the method: as §1
[13] = Binding affinity to bacterial VIM-2 (unknown origin) assessed as dissociation constant by isothermal calorimetric assay; design: species or system Bacteria; summary of the method: as §1
[14] = system: Bacteria; experiment: Binding affinity to bacterial VIM-2 (unknown origin) assessed as Gibbs free energy by isothermal calorimetric assay; summary of the method: as §1
[15] = system: Bacteria; experiment: Binding affinity to bacterial VIM-2 (unknown origin) assessed as change in entropy by isothermal calorimetric assay; summary of the method: as §1
[16] = system: Klebsiella pneumoniae; experiment: Antimicrobial activity against blaVIM-4-producing multidrug-resistant Klebsiella pneumoniae VA-416/02 clinical isolate assessed as meropenem MIC using cation-adjusted Mueller-Hinton broth at 1 ug/ml by broth microdilution method (reference value: […] ug/ml); assay type: functional; settings: dose 1 µg/ml
Summary of the method: (§2)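 Checkerboard broth microdilution in cation-supplemented Mueller–Hinton broth, inoculum 5×10^4 CFU/well, per CLSI. […] The average fractional inhibitory concentration index was computed from the checkerboard.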

[17] = system: Escherichia coli; experiment: Antimicrobial activity against blaNDM-1-producing multidrug-resistant Escherichia coli SI-004 clinical isolate assessed as meropenem MIC using cation-adjusted Mueller-Hinton broth at 16 ug/ml by broth microdilution method (reference value: 64 ug/ml); assay type: functional; settings: dose 16 µg/ml; summary of the method: as §2
[18] = system: Escherichia coli; experiment: Antimicrobial activity against blaNDM-1-producing multidrug-resistant Escherichia coli SI-004 clinical isolate assessed as meropenem MIC using cation-adjusted Mueller-Hinton broth at 1 ug/ml by broth microdilution method (reference value: 64 ug/ml); assay type: functional; settings: dose 1 µg/ml; summary of the method: as §2

Compound `O=C(O)[C@H](CCCn1c(-c2ccc3ccccc3c2)n[nH]c1=S)N(Cc1c[nH]cn1)Cc1c[nH]cn1` has an MIC [1] of 8 µg/mL and a logD at 2 h [2] of -0.823.

For `Cc1[nH]cnc1CN(Cc1c[nH]cn1)[C@@H](CCCn1c(-c2ccccc2)n[nH]c1=S)C(=O)O`, the MIC [1] was 8 µg/mL, the logD at 2 h [2] was -1.93 and the remaining at 40 min [3] was 98.1%. The inhibition [4] was 58%.

Compound `O=C(O)[C@H](CCn1c(-c2ccccc2)n[nH]c1=S)N(Cc1c[nH]cn1)Cc1c[nH]cn1` has an MIC [1] of 8 µg/mL, a logD at 2 h [2] of -2.2 and a remaining at 40 min [3] of 91.2%.

With `O=C(O)[C@H](CCCn1c(-c2ccccc2)n[nH]c1=S)N(Cc1ccccn1)Cc1ccccn1` the inhibition [5] was under 30%, the Activity [6] was 1.09 equiv and the inhibition [7] was “Active”. For the same compound, the Kd [8] was 10 nM, the deltaH [9] was 6 kcal/mol and the Activity [10] was “inactive”. The Activity [11] was “inactive”, the MIC [1] was 16 µg/mL and the logD at 2 h [2] was 0.243. For the same compound, the remaining at 40 min [3] was 80.5% and the inhibition [4] was 30%.

In the case of `O=C(O)[C@H](CCCn1c(-c2ccccc2)n[nH]c1=S)N(Cc1c[nH]cn1)Cc1c[nH]cn1`, the inhibition [5] is reported as 40%, the Activity [6] is reported as 1.09 equiv and the inhibition [7] is reported as “Active”. For the same compound, the Kd [8] was 10 nM, the deltaH [9] was 5 kcal/mol and the Ka [12] was 1.4 10^6/M. For the same compound, the Kd [13] was 700 nM, the deltaG [14] was -8.4 kcal/mol and the TdeltaS [15] was -1.4 kcal/mol. For the same compound, the Activity [10] was “Active”, the Activity [11] was “Active” and the MIC [1] was 8 µg/mL. The MIC [16] was 8 µg/mL, the MIC [17] was 0.06 µg/mL and the MIC [18] was 64 µg/mL. For the same compound, the logD at 2 h [2] was -2.12.
